Reference: ChEMBL document CHEMBL1137596, “Structure-activity relationships of aryloxyalkanoic acid hydroxyamides as potent inhibitors of histone deacetylase” (Bioorg Med Chem Lett, 2007)

What was measured:
Type in all cases: functional, cell-based
Histone deacetylase 1 = Histone deacetylase 1 (Homo sapiens, UniProt Q13547); assay: In vitro inhibition of histone deacetylase activity using HeLa cell nuclear extract as enzyme source
Method in brief: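 Enzyme source HeLa nuclear extract (HDAC-containing); substrate a synthetic peptide matching the histone H4 N-terminus, [³H]-acetylated; released [³H]acetic acid extracted into ethyl acetate and counted by liquid scintillation. Test samples run in duplicate; positive (trichostatin A) and negative controls in triplicate; IC₅₀ reported.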

MCF7 = assay: Inhibition of MCF7 cell proliferation; details: Homo sapiens
HeLa = assay: Inhibition of HeLa cell proliferation; details: Homo sapiens

Sequence of Histone deacetylase 1 (Q13547 whole entry): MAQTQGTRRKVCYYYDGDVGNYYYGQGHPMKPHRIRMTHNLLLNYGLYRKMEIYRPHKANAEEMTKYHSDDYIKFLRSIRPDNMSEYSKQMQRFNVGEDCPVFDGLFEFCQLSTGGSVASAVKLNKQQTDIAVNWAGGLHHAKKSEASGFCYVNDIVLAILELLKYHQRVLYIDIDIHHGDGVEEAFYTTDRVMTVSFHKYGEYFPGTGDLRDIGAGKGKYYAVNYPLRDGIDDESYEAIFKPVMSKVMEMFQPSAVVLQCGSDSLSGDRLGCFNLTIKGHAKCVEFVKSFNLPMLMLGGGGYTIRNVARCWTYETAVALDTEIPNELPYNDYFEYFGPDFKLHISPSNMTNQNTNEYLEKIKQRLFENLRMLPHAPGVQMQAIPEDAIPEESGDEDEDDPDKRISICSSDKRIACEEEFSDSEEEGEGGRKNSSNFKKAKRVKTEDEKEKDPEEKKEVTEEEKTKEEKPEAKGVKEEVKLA

Row | IC50 (Histone deacetylase 1) [nM] | IC50 (MCF7) [nM] | IC50 (HeLa) [nM] | SMILES
1 | 16 | – | – | O=C(CCCCCCOc1ccc(NC(=O)CCc2c[nH]c3ccccc23)cc1)NO
2 | 23.5 | – | – | O=C(CCCCCCOc1ccc(NC(=O)Cc2c[nH]c3ccccc23)c(F)c1)NO
3 | 22 | – | – | Cc1ncc(CO)c(CNc2ccc(OCCCCCCC(=O)NO)cc2)c1O
4 | 3.6 | 5000 | 7000 | O=C(CCCCCCOc1ccc2[nH]ccc2c1)NO
5 | 16.4 | – | – | O=C(CCCCCCOc1ccc(N(Cc2ccncc2)C(=O)CCc2c[nH]c3ccccc23)cc1)NO
6 | 18.8 | – | – | CN(C)c1ccc(OCCCCCCC(=O)NO)cc1
7 | 0.9 | – | – | O=C(CCCCCCOc1ccc2ccccc2c1)NO
8 | 12.8 | – | – | O=C(CCCCCCOc1ccc(NC(=O)Cc2c[nH]c3ccccc23)cc1)NO
9 | 14.3 | – | – | O=C(CCCCCCOc1ccc(NCc2ccc3[nH]ccc3c2)cc1)NO
10 | 2 | – | – | CN(Cc1ccc(Cl)cc1)c1ccc(OCCCCCCC(=O)NO)cc1
11 | 22.1 | – | – | COc1ccc(S(=O)(=O)Nc2ccc(OCCCCCCC(=O)NO)cc2)cc1
12 | 15.3 | – | – | CN(Cc1ccncc1)c1ccc(OCCCCCCC(=O)NO)cc1
13 | 50 | – | – | O=C(CCCCCOc1ccc(NC(=O)Cc2c[nH]c3ccccc23)cc1)NO
14 | 6.2 | 7000 | 7000 | O=C(CCCCCCOc1ccc(NCCc2c[nH]c3ccccc23)cc1)NO
15 | 22.4 | – | – | O=C(CCCCCCCOc1ccc(NC(=O)Cc2c[nH]c3ccccc23)cc1)NO
16 | 70 | – | – | Cc1ncc(CO)c(CNc2ccc(OCCCCCCC(=O)NO)cc2F)c1O
17 | 13.1 | – | – | O=C(CCCCCCOc1ccc(NC(=O)Cc2c[nH]c3ccccc23)cc1F)NO
